Reference: ChEMBL document CHEMBL5058577, “EUbOPEN Chemogenomics Library 2 (Multiplex)” (2022)

Tested on: U2OS
Assay: Multiplex assay against U2OS
Assay type: toxicity, cell-based
Settings: human
In short: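 Imaging took place on a CQ1 microscope at 37°C and 5% CO2 once compound had been added to live cells stained at seeding with Hoechst33342, BioTracker Green Microtubule Cytoskeleton Dye, MitoTracker Red and Annexin V Alexa Fluor 680. CellPathfinder machine-learning gating classed cells as Hoechst high-intensity objects or normal cells, classed normal cells as having healthy, pyknosed or fragmented nuclei, and classed pyknosed cells as mitotic or apoptotic. Tubulin, mitochondrial-mass and membrane-permeability phenotypes are per cents of the healthy-nucleus cells.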

[1] = 12 h, 1 µM, compound concentration 1 uM, replicate 1
[2] = 12 h, 1 µM, compound concentration 1 uM, replicate 2
[3] = 12 h, 10 µM, compound concentration 10 uM, replicate 1
[4] = 12 h, 10 µM, compound concentration 10 uM, replicate 2
[5] = 24 h, 1 µM, compound concentration 1 uM, replicate 1
[6] = 24 h, 1 µM, compound concentration 1 uM, replicate 2
[7] = 24 h, 10 µM, compound concentration 10 uM, replicate 1
[8] = 24 h, 10 µM, compound concentration 10 uM, replicate 2
[9] = 48 h, 1 µM, compound concentration 1 uM, replicate 1
[10] = 48 h, 1 µM, compound concentration 1 uM, replicate 2
[11] = 48 h, 10 µM, compound concentration 10 uM, replicate 1
[12] = 48 h, 10 µM, compound concentration 10 uM, replicate 2

COc1cc(Nc2ncc3c(n2)-c2ccc(Cl)cc2C(c2c(F)cccc2OC)=NC3)ccc1C(=O)O [ALISERTIB]
Population Apoptotic (%) [1]: 63%
Population Fragmented Nuclei (%) [1]: 23%
Population Healthy Nuclei (%) [1]: 65%
Population Hoechst High Intensity Objects (%) [1]: 1%
Population Membrane Permeable-Phenotype (%) [1]: 4%
Population Mitochondria Different-Phenotype (%) [1]: 3%
Population Mitotic Cells (%) [1]: 36%
Population Normal (%) [1]: 98%
Population Pyknosed Nuclei (%) [1]: 10%
Population Tubulin-Different-Phenotype (%) [1]: 3%
Population Apoptotic (%) [2]: 71%
Population Fragmented Nuclei (%) [2]: 35%
Population Healthy Nuclei (%) [2]: 55%
Population Hoechst High Intensity Objects (%) [2]: 4%
Population Membrane Permeable-Phenotype (%) [2]: 8%
Population Mitochondria Different-Phenotype (%) [2]: 4%
Population Mitotic Cells (%) [2]: 28%
Population Normal (%) [2]: 95%
Population Pyknosed Nuclei (%) [2]: 8%
Population Tubulin-Different-Phenotype (%) [2]: 11%
Population Apoptotic (%) [3]: 79%
Population Fragmented Nuclei (%) [3]: 31%
Population Healthy Nuclei (%) [3]: 57%
Population Hoechst High Intensity Objects (%) [3]: 3%
Population Membrane Permeable-Phenotype (%) [3]: 11%
Population Mitochondria Different-Phenotype (%) [3]: 5%
Population Mitotic Cells (%) [3]: 20%
Population Normal (%) [3]: 96%
Population Pyknosed Nuclei (%) [3]: 11%
Population Tubulin-Different-Phenotype (%) [3]: 4%
Population Apoptotic (%) [4]: 71%
Population Fragmented Nuclei (%) [4]: 12%
Population Healthy Nuclei (%) [4]: 82%
Population Hoechst High Intensity Objects (%) [4]: 2%
Population Membrane Permeable-Phenotype (%) [4]: 5%
Population Mitochondria Different-Phenotype (%) [4]: 1%
Population Mitotic Cells (%) [4]: 28%
Population Normal (%) [4]: 97%
Population Pyknosed Nuclei (%) [4]: 5%
Population Tubulin-Different-Phenotype (%) [4]: 0%
Population Apoptotic (%) [5]: 78%
Population Fragmented Nuclei (%) [5]: 26%
Population Healthy Nuclei (%) [5]: 64%
Population Hoechst High Intensity Objects (%) [5]: 1%
Population Membrane Permeable-Phenotype (%) [5]: 9%
Population Mitochondria Different-Phenotype (%) [5]: 4%
Population Mitotic Cells (%) [5]: 21%
Population Normal (%) [5]: 98%
Population Pyknosed Nuclei (%) [5]: 8%
Population Tubulin-Different-Phenotype (%) [5]: 5%
Population Apoptotic (%) [6]: 75%
Population Fragmented Nuclei (%) [6]: 20%
Population Healthy Nuclei (%) [6]: 63%
Population Hoechst High Intensity Objects (%) [6]: 2%
Population Membrane Permeable-Phenotype (%) [6]: 6%
Population Mitochondria Different-Phenotype (%) [6]: 2%
Population Mitotic Cells (%) [6]: 25%
Population Normal (%) [6]: 97%
Population Pyknosed Nuclei (%) [6]: 15%
Population Tubulin-Different-Phenotype (%) [6]: 2%
Population Apoptotic (%) [7]: 84%
Population Fragmented Nuclei (%) [7]: 30%
Population Healthy Nuclei (%) [7]: 55%
Population Hoechst High Intensity Objects (%) [7]: 4%
Population Membrane Permeable-Phenotype (%) [7]: 13%
Population Mitochondria Different-Phenotype (%) [7]: 5%
Population Mitotic Cells (%) [7]: 15%
Population Normal (%) [7]: 95%
Population Pyknosed Nuclei (%) [7]: 13%
Population Tubulin-Different-Phenotype (%) [7]: 4%
Population Apoptotic (%) [8]: 90%
Population Fragmented Nuclei (%) [8]: 12%
Population Healthy Nuclei (%) [8]: 77%
Population Membrane Permeable-Phenotype (%) [8]: 9%
Population Mitochondria Different-Phenotype (%) [8]: 4%
Population Mitotic Cells (%) [8]: 9%
Population Pyknosed Nuclei (%) [8]: 9%
Population Tubulin-Different-Phenotype (%) [8]: 5%
Population Apoptotic (%) [9]: 85%
Population Fragmented Nuclei (%) [9]: 28%
Population Healthy Nuclei (%) [9]: 59%
Population Hoechst High Intensity Objects (%) [9]: 3%
Population Membrane Permeable-Phenotype (%) [9]: 6%
Population Mitochondria Different-Phenotype (%) [9]: 5%
Population Mitotic Cells (%) [9]: 14%
Population Normal (%) [9]: 96%
Population Pyknosed Nuclei (%) [9]: 12%
Population Tubulin-Different-Phenotype (%) [9]: 3%
Population Apoptotic (%) [10]: 78%
Population Fragmented Nuclei (%) [10]: 29%
Population Healthy Nuclei (%) [10]: 53%
Population Membrane Permeable-Phenotype (%) [10]: 11%
Population Mitochondria Different-Phenotype (%) [10]: 6%
Population Mitotic Cells (%) [10]: 21%
Population Pyknosed Nuclei (%) [10]: 17%
Population Tubulin-Different-Phenotype (%) [10]: 4%
Population Apoptotic (%) [11]: 88%
Population Fragmented Nuclei (%) [11]: 34%
Population Healthy Nuclei (%) [11]: 44%
Population Hoechst High Intensity Objects (%) [11]: 9%
Population Membrane Permeable-Phenotype (%) [11]: 16%
Population Mitochondria Different-Phenotype (%) [11]: 9%
Population Mitotic Cells (%) [11]: 11%
Population Normal (%) [11]: 90%
Population Pyknosed Nuclei (%) [11]: 21%
Population Tubulin-Different-Phenotype (%) [11]: 9%
Population Fragmented Nuclei (%) [12]: 16%
Population Healthy Nuclei (%) [12]: 70%
Population Hoechst High Intensity Objects (%) [12]: 5%
Population Membrane Permeable-Phenotype (%) [12]: 7%
Population Mitochondria Different-Phenotype (%) [12]: 3%
Population Normal (%) [12]: 94%
Population Pyknosed Nuclei (%) [12]: 13%
Population Tubulin-Different-Phenotype (%) [12]: 2%
